≈ marks a conversion by molar mass, not a printed value.

Format in all cases: functional
The subject of test [1] is Staphylococcus aureus. As to the kind of experiment: Antibacterial activity against methicillin-resistant Staphylococcus aureus Xen1 infected neutropenic CD1 mouse assessed as mortality at 100 mg/kg, po within 24 hrs. As to conditions: Xen1, 24 h. The method, boiled down: (§1)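 Female CD-1 mice (20–25 g) were made neutropenic with cyclophosphamide i.p. at 150 mg/kg 4 days and 100 mg/kg 1 day before infection. They were infected i.p. with a lethal dose of lux strain (2 × 10^7 to 5 × 10^8 CFU/mouse) suspended in 6% hog gastric mucin. A single s.c. or gavage dose was given 1 h later. Survivors were counted daily for 7 days, n=5/group.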

In test [2] the test system is Staphylococcus aureus. As to the kind of experiment: Antibacterial activity against methicillin-resistant Staphylococcus aureus Xen1 infected neutropenic CD1 mouse assessed as mortality at 100 mg/kg, po after 4 days. A digest of the protocol: as §1
The test system of test [3] is Staphylococcus aureus. As to the kind of experiment: Antibacterial activity against methicillin-susceptible Staphylococcus aureus Xen29 infected neutropenic CD1 mouse assessed as mortality at 100 mg/kg, po after 4 days. The method, boiled down:
as §1

Test [4] has as its system Staphylococcus aureus. As to the kind of experiment: Antibacterial activity against methicillin-susceptible Staphylococcus aureus Xen29 infected neutropenic CD1 mouse assessed as mortality at 100 mg/kg, po within 24 hrs. As to conditions: Xen29, 24 h. A digest of the protocol:
as §1

The test system of test [5] is Staphylococcus aureus. As to the kind of experiment: Reduction in bioluminescent methicillin-sensitive Staphylococcus aureus Xen29 in immunocompetent CD1 mouse with peritonitis at 50 mg/kg, sc after 4 hrs relative to control. The arrangement: scale not given: the % may be the effect or the level left. Conditions: route subcutaneous. A digest of the protocol: (§2)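 Peritonitis in healthy female CD-1 mice (n = 5/group): i.p. Xen-29 (2 × 10^7 to 5 × 10^8 CFU) in 6% mucin, then a single s.c. or gavage dose at 1 h. Controls got saline 10 ml/kg s.c. Mice were anesthetized hourly (pentobarbital 60 mg/kg i.p. or isoflurane) and imaged ventral side up for 1–5 min, to 5 h postdosing. Total flux (photons/s/cm2) over the infected region was averaged per group. Percent reduction is versus time-matched saline controls.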

The subject of test [6] is Staphylococcus aureus. As to the kind of experiment: Reduction in bioluminescent methicillin-sensitive Staphylococcus aureus Xen29 in immunocompetent CD1 mouse with peritonitis at 50 mg/kg, sc after 3 hrs relative to control. The arrangement: scale not given: the % may be the effect or the level left. As to conditions: route subcutaneous. A digest of the protocol: as §2

The subject of test [7] is Staphylococcus aureus. As to the kind of experiment: Antimicrobial activity against bioluminescent methicillin-resistant Staphylococcus aureus Xen1. A digest of the protocol:
(§3)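 MIC by broth microdilution following CLSI guidelines against bioluminescent lux-carrying strains (Xen-1 plasmid-borne lux, Xen-29 chromosomal lux), grown overnight in Mueller-Hinton broth at 37°C.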

Test [8] has as its system Staphylococcus aureus. As to the kind of experiment: Antibacterial activity against methicillin-resistant Staphylococcus aureus Xen1 infected neutropenic CD1 mouse assessed as mouse survival at 50 mg/kg, sc after 24 hrs. As to conditions: route subcutaneous. The method, boiled down: as §1
Test [9] concerns Staphylococcus aureus. As to the kind of experiment: Reduction in bioluminescent methicillin-sensitive Staphylococcus aureus Xen29 in immunocompetent CD1 mouse with peritonitis at 50 mg/kg, sc after 5 hrs relative to control. The arrangement: scale not given: the % may be the effect or the level left. Conditions: route subcutaneous. The method, boiled down: (§4)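 Peritonitis in healthy female CD-1 mice: lethal i.p. inoculum in 6% mucin, single s.c. dose 1 h later. Mice were anesthetized hourly (isoflurane inhalation or pentobarbital 60 mg/kg i.p.) and imaged ventral side up for 1–5 min. Total flux (photons/s/cm2) was taken over the infected-site region of interest and averaged over 5 mice. Percent reduction is versus saline-treated (10 ml/kg s.c.) controls at the same time point.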

In test [10] the test system is Staphylococcus aureus. As to the kind of experiment: Reduction in bioluminescent methicillin-sensitive Staphylococcus aureus Xen29 in neutropenic CD1 mouse with peritonitis at 50 mg/kg, sc after 3 hrs relative to control. The arrangement: scale not given: the % may be the effect or the level left. As to conditions: route subcutaneous. The method, boiled down:
(§5)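 Cyclophosphamide-neutropenic female CD-1 mice (150 mg/kg i.p. day −4, 100 mg/kg day −1) were infected i.p. with a lethal inoculum in 6% mucin. A single s.c. or gavage dose was given 1 h later. Mice were anesthetized and imaged hourly to 5 h. Region-of-interest total flux (photons/s/cm2) was averaged over 5 mice. Percent reduction is relative to time-matched saline (10 ml/kg s.c.) controls.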

Test [11] relates to Staphylococcus aureus. As to the kind of experiment: Antibacterial activity against methicillin-susceptible Staphylococcus aureus Xen29 infected neutropenic CD1 mouse assessed as mouse survival at 50 mg/kg, sc after 24 hrs. Conditions: route subcutaneous. The method, boiled down: as §1
Test [12] relates to Staphylococcus aureus. As to the kind of experiment: Reduction in bioluminescent methicillin-sensitive Staphylococcus aureus Xen29 in neutropenic CD1 mouse with peritonitis at 50 mg/kg, sc after 5 hrs relative to control. The arrangement: scale not given: the % may be the effect or the level left. As to conditions: route subcutaneous. A digest of the protocol:
(§6)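 Neutropenia was induced with cyclophosphamide 150 mg/kg i.p. at day −4 and 100 mg/kg i.p. at day −1. Mice were then infected i.p. with Xen-29 (2 × 10^7 to 5 × 10^8 CFU) in 6% mucin (n = 5/group) and dosed once, s.c. or by gavage, at 1 h. Luminescence was imaged hourly under anesthesia, 0–5 h postdosing. Mean region-of-interest flux is given as percent reduction versus time-matched saline (10 ml/kg s.c.) controls.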

Test [13] has as its system Staphylococcus aureus. As to the kind of experiment: Reduction in bioluminescent methicillin-sensitive Staphylococcus aureus Xen29 in neutropenic CD1 mouse with peritonitis at 50 mg/kg, sc after 2 hrs relative to control. As to conditions: route subcutaneous. More on the design: scale not given: the % may be the effect or the level left. A digest of the protocol:
as §6

In test [14] the test system is Staphylococcus aureus. As to the kind of experiment: Antibacterial activity against methicillin-susceptible Staphylococcus aureus Xen29 infected nonneutropenic CD1 mouse assessed as mouse survival at 50 mg/kg, sc after 7 days. As to conditions: 168 h, route subcutaneous. The method, boiled down: (§7)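 Healthy female CD-1 mice (20–25 g) were infected i.p. with a lethal dose of lux strain (2 × 10^7 to 5 × 10^8 CFU/mouse) from an overnight Mueller-Hinton culture suspended in 6% hog gastric mucin. A single s.c. dose was given 1 h post-inoculation. Survival was recorded daily for 7 days, n=5/group.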

Test [15] relates to Staphylococcus aureus. As to the kind of experiment: Antibacterial activity against methicillin-susceptible Staphylococcus aureus Xen29 infected neutropenic CD1 mouse assessed as mortality at 50 mg/kg, sc after 7 days. As to conditions: 168 h, route subcutaneous. The method, boiled down:
as §1

The test system of test [16] is Staphylococcus aureus. As to the kind of experiment: Antibacterial activity against methicillin-resistant Staphylococcus aureus Xen1 infected neutropenic CD1 mouse assessed as mortality at 50 mg/kg, sc after 7 days. As to conditions: 168 h, route subcutaneous. The method, boiled down:
as §1

In test [17] the test system is Staphylococcus aureus. As to the kind of experiment: Reduction in bioluminescent methicillin-resistant Staphylococcus aureus Xen1 in neutropenic CD1 mouse with peritonitis at 50 mg/kg, sc after 2 hrs relative to control. As to conditions: route subcutaneous. The arrangement: scale not given: the % may be the effect or the level left. A digest of the protocol: as §5

The subject of test [18] is Staphylococcus aureus. As to the kind of experiment: Reduction in bioluminescent methicillin-sensitive Staphylococcus aureus Xen29 in neutropenic CD1 mouse with peritonitis at 50 mg/kg, sc after 4 hrs relative to control. The arrangement: scale not given: the % may be the effect or the level left. Conditions: route subcutaneous. The method, boiled down: as §6
Test [19] relates to Staphylococcus aureus. As to the kind of experiment: Antimicrobial activity against bioluminescent methicillin-susceptible Staphylococcus aureus Xen29. A digest of the protocol:
as §3

The test system of test [20] is Staphylococcus aureus. As to the kind of experiment: Reduction in bioluminescent methicillin-resistant Staphylococcus aureus Xen1 in neutropenic CD1 mouse with peritonitis at 50 mg/kg, sc after 5 hrs relative to control. The arrangement: scale not given: the % may be the effect or the level left. As to conditions: route subcutaneous. The method, boiled down: as §5

Test [21] relates to Staphylococcus aureus. As to the kind of experiment: Reduction in bioluminescent methicillin-resistant Staphylococcus aureus Xen1 in immunocompetent CD1 mouse with peritonitis at 50 mg/kg, sc after 2 hrs relative to control. Conditions: route subcutaneous. More on the design: scale not given: the % may be the effect or the level left. A digest of the protocol:
as §4

Test [22] deals with Staphylococcus aureus. As to the kind of experiment: Reduction in bioluminescent methicillin-resistant Staphylococcus aureus with peritonitis Xen1 in immunocompetent CD1 mouse at 50 mg/kg, sc after 3 hrs relative to control. The arrangement: scale not given: the % may be the effect or the level left. Conditions: route subcutaneous. A digest of the protocol: as §4
The test system of test [23] is Staphylococcus aureus. As to the kind of experiment: Antibacterial activity against methicillin-resistant Staphylococcus aureus Xen1 infected nonneutropenic CD1 mouse assessed as mouse survival at 50 mg/kg, sc after 7 days. Conditions: 168 h, route subcutaneous. A digest of the protocol:
as §7

The test system of test [24] is Staphylococcus aureus. As to the kind of experiment: Reduction in bioluminescent methicillin-sensitive Staphylococcus aureus Xen29 in immunocompetent CD1 mouse with peritonitis at 50 mg/kg, sc relative to control. Conditions: route subcutaneous. More on the design: scale not given: the % may be the effect or the level left. The method, boiled down:
as §2

On to `CN[C@H](CC(C)C)C(=O)N[C@H]1C(=O)N[C@@H](CC(N)=O)C(=O)N[C@H]2C(=O)N[C@H]3C(=O)N[C@H](C(=O)N[C@H](C(=O)O)c4cc(O)cc(O)c4-c4cc3ccc4O)[C@H](O)c3ccc(c(Cl)c3)Oc3cc2cc(c3O[C@@H]2O[C@H](CO)[C@@H](O)[C@H](O)[C@H]2O[C@H]2C[C@](C)(N)[C@H](O)[C@H](C)O2)Oc2ccc(cc2Cl)[C@H]1O` [VANCOMYCIN], for which the survival at 100 mg/kg in the test on Staphylococcus aureus [1] and in the test on Staphylococcus aureus [4] was 100% in each case. Further, the Activity in the test with Staphylococcus aureus [2] and with Staphylococcus aureus [3] was 100% in each case.
For the molecule `CCCCCCCCCC(=O)N[C@@H](Cc1c[nH]c2ccccc12)C(=O)N[C@H](CC(N)=O)C(=O)N[C@@H](CC(=O)O)C(=O)N[C@@H]1C(=O)NCC(=O)N[C@@H](CCCN)C(=O)N[C@@H](CC(=O)O)C(=O)N[C@H](C)C(=O)N[C@@H](CC(=O)O)C(=O)NCC(=O)N[C@H](CO)C(=O)N[C@@H]([C@H](C)CC(=O)O)C(=O)N[C@@H](CC(=O)c2ccccc2N)C(=O)O[C@@H]1C`, the Activity with Staphylococcus aureus [5] is 98%; in the test with Staphylococcus aureus [6], 96%; with Staphylococcus aureus [9], 99%; with Staphylococcus aureus [10], 98%; with Staphylococcus aureus [12], more than 99.7%; in the test with Staphylococcus aureus [13] it was 92%. Further, the Activity was 93% in the test with Staphylococcus aureus [17]; 99.4% in the test on Staphylococcus aureus [18]; 99.9% in the test on Staphylococcus aureus [20]; 89% in the test on Staphylococcus aureus [21]; 97% in the test with Staphylococcus aureus [22]; 90% with Staphylococcus aureus [24]. In addition, the minimum inhibitory concentration (MIC) (usually the smallest concentration in the dilution series that meets the test's criterion for growth inhibition) in the test on Staphylococcus aureus [7] came to 0.5 µg/mL (≈ 0.309 µM); against Staphylococcus aureus [19], 1 µg/mL (≈ 0.617 µM). Further, the survival at 50 mg/kg in the test with Staphylococcus aureus [8] is 100%; with Staphylococcus aureus [11], 100%; in the test with Staphylococcus aureus [14], 100%; in the test with Staphylococcus aureus [15] it was 40%; in the test on Staphylococcus aureus [16], 40%; with Staphylococcus aureus [23], 100%.

Values taken from ChEMBL document CHEMBL1144463, “Rapid bactericidal activity of daptomycin against methicillin-resistant and methicillin-susceptible Staphylococcus aureus peritonitis in mice as measured with bioluminescent bacteria” (2007).
